# Compound activity as filed in PubChem.
# The list is not random: actives were taken first. Their share in the collection is about 5%.
# Beta cell apopt – blocks beta cell apoptosis | INS-1E cytokine-induced death, ATP luminescence, 48 h; percent of positive-control rescue, neutral wells zero | AID 435005 | protection from apoptosis, % (test concentration not listed) | actives 0.8% (n = 300,000);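 active means Every replicate reaches about 75%, or at least half do and their mean reaches it too, limit read from the data; inconclusive means At least half of replicates reach the limit but their mean does not; inactive means Under half of replicates reach the limit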;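 further: 0% = cytokine-treated negative control wells and 100% = positive control rescue; higher means more ATP so stronger rescue from cytokine killing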
# T cruzi repl – blocks replication of Trypanosoma cruzi; actives 1.4% (n = 300,000); AID 1885; inhibition, % (concentration not given with the values); T. cruzi beta-gal in NIH3T3, luminescence, 90 h;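 active means mean inhibition across valid replicates above about 55%, limit read from the data; inconclusive means mean below that limit but half or more replicates reach it; inactive means mean below it, under half of replicates reach it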;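 further: signal also drops with host cell toxicity which is not excluded here; 0% = plate median of DMSO wells and 100% = zero luminescence signal; higher percent means less beta-gal luminescence so fewer parasites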
#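 Incubation – ≥90 h infection period, 3 h prior cell attachment · System – NIH/3T3 fibroblasts plus reporter T. cruzi · Doses – compound pinned at 50 nL/well, DMSO · Read-out basis – percent inhibition of parasite-derived β-gal signal · Signal – luminescent β-galactosidase signal after 60 min lysis · Also added – 5000 T. cruzi trypomastigotes/well · Medium – Low-serum DMEM with 2% FBS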
# UPR CHOP act – activators of apoptotic arm of unfolded protein response (CHOP). CHO-CHOP luciferase reporter, UPR activation, luminescence; percent of tunicamycin response over DMSO baseline. activation, % at 10 µM. actives 0.34% (n = 330,000);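 active means at 10 µM dose, activation of 40% or more, normalized to positive control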;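 further: 100% = tunicamycin at 10 µg/mL and 0% = DMSO alone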
#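 Assay system: CHO-CHOP cells, stable luciferase reporter of PERK-eIF2a-CHOP signalling / Buffer or medium: F12 plus 10% serum / Compound dosing: one dose, 10 µM in 0.5% DMSO / Times: 6 h compound treatment, 37 °C / Technique: luciferase luminescence / Read-out: % reporter activation, DMSO baseline versus tunicamycin full activation / Benchmarks: tunicamycin and DMSO controls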
# XBP1 UPR activ – adaptive UPR (XBP1) activation. CHO-XBP1 luciferase reporter, IRE1-XBP1 UPR activation, luminescence; percent of tunicamycin response, DMSO as zero. activation, % at 20 µM. actives 0.33% (n = 330,000). AID 463104;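 active means versus positive control, 20 µM dose yields 30% or more activation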;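 further: 100% = tunicamycin at 10 µg/mL and 0% = DMSO only wells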
#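 Signal: luciferase luminescence; Assay system: CHO-XBP1 luciferase reporter cells; Amount: one thousand reporter cells per well; Dosing: 20 µM single concentration, DMSO 1%; Benchmarks: high control tunicamycin 10 µg/mL final, low control DMSO vehicle only; Schedule: 6 h compound exposure at 37 °C, 5% CO2; Evaluation: percent activation relative to tunicamycin reference.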
# CSC inhib – cancer stem cell inhibition | actives 1.1% (n = 300,000) | inhibition, % at 7.5 µM | cancer stem cell-like cells viability, luminescence; in the data active means inhibition above about 75%; inconclusive means no clear call, values can overlap the other calls; tested in HMLE shEcad cells
# Mdm2 MdmX PPI – inhibitors of human Mdm2/MdmX interaction; O15151+Q00987; SaOS-2 split-luciferase Mdm2/MdmX complementation, luminescence; inhibition, % at 8 µM; actives 3% (n = 330,000);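 active means inhibition of at least 50% at 8 µM in the primary screen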
# Target sequence (O15151 whole entry, looked up): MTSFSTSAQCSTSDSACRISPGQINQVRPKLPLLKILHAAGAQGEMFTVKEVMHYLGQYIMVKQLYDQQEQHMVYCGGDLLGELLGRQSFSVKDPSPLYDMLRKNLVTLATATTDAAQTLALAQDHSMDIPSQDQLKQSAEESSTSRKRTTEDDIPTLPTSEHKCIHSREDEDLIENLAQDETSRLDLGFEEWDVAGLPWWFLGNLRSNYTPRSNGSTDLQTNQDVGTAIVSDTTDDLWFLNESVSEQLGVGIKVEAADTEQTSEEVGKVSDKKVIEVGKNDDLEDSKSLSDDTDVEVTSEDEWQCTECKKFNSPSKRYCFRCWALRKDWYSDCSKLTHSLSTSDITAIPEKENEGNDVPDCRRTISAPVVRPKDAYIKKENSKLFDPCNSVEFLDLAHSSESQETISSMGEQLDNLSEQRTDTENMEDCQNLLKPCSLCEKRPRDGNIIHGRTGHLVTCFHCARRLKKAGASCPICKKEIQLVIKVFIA
# Target sequence (Q00987 whole entry, looked up): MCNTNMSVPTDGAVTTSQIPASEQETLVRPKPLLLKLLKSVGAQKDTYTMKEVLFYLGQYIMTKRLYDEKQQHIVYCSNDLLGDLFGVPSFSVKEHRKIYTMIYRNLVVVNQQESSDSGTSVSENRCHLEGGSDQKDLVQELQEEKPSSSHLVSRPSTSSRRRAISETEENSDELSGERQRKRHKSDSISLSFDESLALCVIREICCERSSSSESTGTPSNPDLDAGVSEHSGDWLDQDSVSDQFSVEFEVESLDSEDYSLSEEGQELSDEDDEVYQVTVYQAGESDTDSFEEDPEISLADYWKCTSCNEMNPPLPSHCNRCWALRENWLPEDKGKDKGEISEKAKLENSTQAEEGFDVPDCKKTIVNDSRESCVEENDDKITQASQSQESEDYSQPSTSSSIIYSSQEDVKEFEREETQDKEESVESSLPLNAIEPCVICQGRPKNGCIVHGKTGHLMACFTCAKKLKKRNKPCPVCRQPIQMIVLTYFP
# CHOP UPR conf – confirmation of apoptotic unfolded protein response (CHOP) activators. AID 463112. shares compounds with UPR CHOP act. actives 64% (n = 1,000). CHO-CHOP cells, CHOP-luciferase reporter luminescence; percent of tunicamycin response, DMSO as zero. activation, % at 10 µM; in the data active means activation above about 33%;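 further: 0% = DMSO wells and 100% = tunicamycin 10 µg/mL wells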
# UPR XBP1 confirm – confirmation of adaptive unfolded protein response (XBP1) activators; shares compounds with XBP1 UPR activ; CHO-XBP1 IRE1-XBP1 luciferase reporter, luminescence; activation, % at 20 µM; actives 63% (n = 1,000); AID 485299;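 active means reporter signal at least 30% of the positive control's activation in two or more of four replicate wells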;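 further: plate controls were DMSO negative control for no effect and tunicamycin 10 µg/mL positive control for full effect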
# Mdm2-MdmX conf – human Mdm2/MdmX binding inhibition, confirmed; shares compounds with Mdm2 MdmX PPI; luminescent assay; inhibition, % at 8 µM; actives 55% (n = 10,000); AID 489028; in the data active means inhibition above about 40%
# Full FLuc ctr – counter-screen for Mdm2/MdmX inhibitors: full-length luciferase | shares compounds with Mdm2 MdmX PPI | SaOS-2 full-length luciferase counterscreen, luminescence | inhibition, % at 8 µM | actives 77% (n = 6,200) | AID 504607;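 active means mean inhibition at 8 µM reaching about 37%, which flags the compound as non-specific, limit read from the data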;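 further: p53-null SaOS-2 cells with luciferase driven by a doxycycline-inducible promoter; compound on cells about two nights before reading with doxycycline added after day one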
# * = called active by the depositor; ? = inconclusive; . = no result given.
SMILES,Beta cell apopt,T cruzi repl,UPR CHOP act,XBP1 UPR activ,CSC inhib,Mdm2 MdmX PPI,CHOP UPR conf,Mdm2-MdmX conf,Full FLuc ctr,others
N=c1oc2ccccc2cc1-c1nc2ccccc2c(=O)[nH]1,2,-11,2,-4,8,6,.,.,.,
NC(=O)CC(NC(=O)Cc1cccc2ccccc12)c1ccc(NCCc2ccccc2F)c([N+](=O)[O-])c1 (stereo not drawn),3,-5,-1,-1,1,27,.,.,.,
CC(C(=O)NCC1CCCCC1)N1CCN(S(=O)(=O)c2cccs2)CC1 (stereo not drawn),.,.,-1,-1,.,11,.,.,.,
COc1ccc(N/C(N)=N/c2nc(C)cc(=O)[nH]2)cc1,-3,-13,3,-1,-7,21,.,.,.,
COC(=O)c1c(C)[nH]c(C(=O)N2CCN(c3ccc(OC)cc3)CC2)c1C,.,-6,.,.,4,.,.,.,.,
C=C(C)C(=O)OC1(C(F)(F)F)Oc2cc(C)ccc2NC1=O (stereo not drawn),33,-9,45*,-5,70,100*,20,61*,16,
Cc1ccc2nc(NC(=O)c3ccc(-c4nc5ccccc5s4)s3)sc2c1,15,.,69*,66*,14,98*,26,46*,84*,UPR XBP1 confirm=89*
CC(C)c1ccc(/C=C(\c2nc3ccccc3[nH]2)S(=O)(=O)c2ccccc2)cc1,102*,49,69*,17,46,100*,106*,100*,53*,
CCCCCCCCCn1c2c(c(=N)c3c1CCC3)CCCC2,.,58*,72*,44*,.,98*,79*,96*,9,UPR XBP1 confirm=44*
O=C(CCNS(=O)(=O)c1ccccc1)OCC(=O)c1ccc[nH]1,-2,-3,0,-4,-8,2,.,.,.,
C=CCn1c(O)c(N=NC(=S)Nc2ccccc2F)c2cc(S(=O)(=O)N3CCOCC3)ccc21,28,58*,88*,-1,-14,64*,121*,44*,50*,
CCCCC(=O)/C=C/n1c(=S)oc2ccccc21,10,33,120*,-1,16,100*,21,33,.,
O=C(Nc1ccc2c(c1)OCO2)N1CCN(c2ncc(C(F)(F)F)cc2Cl)CC1,0,18,2,-2,4,23,.,.,.,
Cc1ccc(NC(=O)c2nc(S(=O)(=O)Cc3ccccc3C)ncc2Cl)cc1C,52,-59,237*,-10,103*,100*,170*,70*,52*,
CCOC(=O)C(=CNc1nc(-c2ccccc2)c(C(=O)Nc2ccc(-c3ccccc3)cc2)s1)C(=O)OCC,.,-11,73*,209*,6,71*,43*,15,.,UPR XBP1 confirm=133*
CC(=O)OCCCNc1cc(Sc2ccc(C)cc2)c2nonc2c1[N+](=O)[O-],-21,8,149*,-6,12,54*,-11,59*,68*,
CSc1nnc(NC(=O)c2nc(S(=O)(=O)Cc3ccccc3)ncc2Cl)s1,.,-13,56*,-8,.,99*,61*,94*,2,
O=C(Nc1ccc(-c2nc3ncccc3o2)cc1)c1ccc([N+](=O)[O-])o1,36,19,313*,18,47,55*,135*,49*,54*,
COCc1ccc(O)c2ncccc12,91*,44,43*,37*,26,60*,73*,36,59*,
CC(C)c1nnc(NC(=O)c2nc(S(=O)(=O)Cc3ccccc3)ncc2Cl)s1,.,-22,62*,-9,.,97*,8,76*,50*,
COc1ccc2c(c1)c(/C=N/Nc1nc3ccccc3[nH]1)c(C)n2C,117*,50,287*,6,45,93*,3,37,68*,
Cc1ccccc1Cn1c(=N)n(CC(O)c2ccco2)c2ccccc21 (stereo not drawn),10,-38,-3,1,-7,38,.,.,.,
CCOC(=O)c1c2ccc(OCC(=O)N/N=C/c3ccc(C)cc3)cc2n2ccccc12,62,-15,158*,123*,114*,84*,61*,79*,107*,UPR XBP1 confirm=106*
O=C(O)c1ccc(Cn2cc(C(F)(F)F)ccc2=O)cc1,2,-6,-1,1,-11,1,.,.,.,
O=C1c2cc(F)ccc2-n2c1nc1ccccc1c2=O,62,52,77*,12,39,63*,30,34,23,
SMILES,Beta cell apopt,T cruzi repl,UPR CHOP act,XBP1 UPR activ,CSC inhib,Mdm2 MdmX PPI,CHOP UPR conf,Mdm2-MdmX conf,Full FLuc ctr,others
c1ccc(-c2nc(NCc3ccco3)c3ccccc3n2)nc1,101*,49,67*,6,-6,65*,8,-8,.,
Cc1ccc(CS(=O)(=O)Cc2ccc(C(=O)NC3CCCC3)o2)cc1,2,-20,0,-1,-17,21,.,.,.,
O=C1C(=O)c2c(C(=O)c3ccccc3)coc2-c2ccccc21,101*,58*,48*,23,37,100*,30,5,.,
COC(=O)CCN(C(=O)c1ccc([N+](=O)[O-])cc1)c1ccccn1,2,-6,0,-4,-9,13,.,.,.,
COc1cccc(N=Nc2ccc3cccnc3c2O)c1,90*,43,127*,4,90*,91*,86*,90*,23,
NC(=O)COc1ccc(-c2noc(COc3ccccc3[N+](=O)[O-])n2)cc1,-2,2,3,-3,-3,16,.,.,.,
COC(=O)c1ccc(-n2c(C)cc(C(=O)CCl)c2C)cc1,5,52,502*,74*,52,94*,268*,62*,58*,UPR XBP1 confirm=16
Cc1nn(CC(=O)NCc2ccccc2)c(=O)c2ccccc12,0,4,1,2,.,-16,.,.,.,
CCNC(=S)N1CCCC(c2nc3ccc(C)cc3[nH]2)C1 (stereo not drawn),-1,-25,0,1,3,-4,.,.,.,
